These results are taken from ChEMBL document CHEMBL3259660, “Haloemodin as novel antibacterial agent inhibiting DNA gyrase and bacterial topoisomerase I” (J Med Chem, 2014).

A word on the LD50: it is the dose expected to kill half of the subjects tested. A lower LD50 goes with greater toxicity. One may read the IC90 as the concentration needed for an effect of 90%.

SMILES strings stand for the structures. ≈ marks a conversion by molar mass, not a printed value. Calls of active or inactive are those of the source. The rule behind the calls is not given here.

A short description of series [1]: In vivo acute toxicity in iv dosed Kunming mouse. In kind it is organism-based. Put shortly: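 Male and female adult Kunming mice (18−22 g) received a single intravenous injection at various doses (n = 10 per group, 200 μL per mouse). Compound was given in polyethylene glycol−water (1:1, v/v), and controls received vehicle alone. Mortality was recorded for 7 days. LD50 was estimated by probit analysis.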

For series [2], the system named is Staphylococcus aureus. In words: Antibacterial activity against Staphylococcus aureus ATCC 29213 assessed as growth inhibition by agar dilution assay. Type of series: functional. Put shortly:
(§1)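 Agar dilution MIC per CLSI (aerobic and anaerobic methods); compounds dissolved in DMSO, reference antibiotics in sterile water. MIC taken as lowest concentration with no visible growth; determined at least twice on separate days, higher value reported. Clinical isolate ranges summarized as MIC50/MIC90.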
For orientation: Agar dilution tests growth on a series of plates holding different concentrations.

The target in series [3] is T1, DNA topoisomerase 1 (Escherichia coli (strain K12)) (UniProt P06612).
T1 sequence (whole entry): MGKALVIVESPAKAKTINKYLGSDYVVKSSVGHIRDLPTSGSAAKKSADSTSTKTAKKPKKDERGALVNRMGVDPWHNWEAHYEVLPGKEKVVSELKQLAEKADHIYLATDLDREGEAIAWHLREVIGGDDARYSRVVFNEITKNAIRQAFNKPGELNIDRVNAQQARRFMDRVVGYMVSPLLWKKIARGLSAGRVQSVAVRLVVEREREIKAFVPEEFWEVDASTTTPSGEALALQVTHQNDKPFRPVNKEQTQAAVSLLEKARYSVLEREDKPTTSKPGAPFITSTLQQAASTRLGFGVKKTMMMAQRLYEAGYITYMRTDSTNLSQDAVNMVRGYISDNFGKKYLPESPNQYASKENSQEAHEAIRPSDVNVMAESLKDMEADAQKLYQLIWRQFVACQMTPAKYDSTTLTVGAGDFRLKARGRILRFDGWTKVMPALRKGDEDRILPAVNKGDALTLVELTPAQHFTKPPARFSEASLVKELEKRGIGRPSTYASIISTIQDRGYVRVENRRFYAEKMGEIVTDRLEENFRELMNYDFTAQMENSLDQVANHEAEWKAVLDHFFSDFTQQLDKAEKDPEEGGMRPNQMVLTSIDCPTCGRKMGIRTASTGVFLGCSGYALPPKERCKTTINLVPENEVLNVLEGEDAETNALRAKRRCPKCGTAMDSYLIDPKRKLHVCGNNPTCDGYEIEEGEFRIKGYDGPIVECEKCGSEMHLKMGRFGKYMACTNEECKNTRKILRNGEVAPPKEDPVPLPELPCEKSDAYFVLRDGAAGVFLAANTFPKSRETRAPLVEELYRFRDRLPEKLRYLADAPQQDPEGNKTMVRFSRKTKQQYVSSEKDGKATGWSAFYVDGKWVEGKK
Put plainly: Inhibition of Escherichia coli topoisomerase 1-mediated pHOT-1 DNA relaxation at >90 uM treated with pHOT-1 substrate for 15 mins prior to enzyme addition for 30 mins by agarose gel electrophoresis.

Series [4] has as its system Enterococcus faecium. Put plainly: Antibacterial activity against vancomycin-sensitive Enterococcus faecium assessed as growth inhibition by agar dilution assay. Type of series: functional.
The test system of series [5] is Enterococcus faecium. Put plainly: Antibacterial activity against vancomycin-resistant Enterococcus faecium assessed as growth inhibition by agar dilution assay. In kind it is functional.
Series [6] deals with Streptococcus pneumoniae. In words: Antibacterial activity against Streptococcus pneumoniae assessed as growth inhibition by agar dilution assay. In kind it is functional. Summed up:
as §1

Series [7] in a line: Cytotoxicity against CHL cells assessed as cell viability after 24 hrs by MTT assay. Particulars: chinese hamster. Type of series: cell-based, Cricetulus griseus. Summed up: (§2)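 CHL fibroblasts seeded at about 5 × 10^4 cells/mL, incubated overnight at 37 °C, 5% CO2, then exposed to compound at different concentrations for 24 h. Viability read by MTT, absorbance at 570 nm, relative to cells in medium alone (100%). Triplicate.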
A general note: Tetrazolium dyes change colour on reduction, which living cells bring about.

In a further series the test system is Bacteroides fragilis. In words: Antibacterial activity against Bacteroides fragilis ATCC 25285 assessed as growth inhibition by agar dilution assay. In kind it is functional. Put shortly:
as §1

For series [8], the target named is T1, DNA topoisomerase 1 (Escherichia coli (strain K12)). Put plainly: Inhibition of Escherichia coli topoisomerase 1-mediated pHOT-1 DNA relaxation treated with pHOT-1 substrate for 15 mins prior to enzyme addition for 30 mins by agarose gel electrophoresis.
Series [9] concerns Staphylococcus aureus. In words: microbe, parasite or virus in culture. In kind it is functional. As to conditions: ATCC 6538.
Series [10] relates to Staphylococcus aureus. Put plainly: In vivo antibacterial activity against Staphylococcus aureus in New zealand rabbit keratitis model assessed as suppression of corneal edema at 4.3 mg/ml administered topically every 4 hrs for four doses every day for 10 days starting 24 hrs post-infection by slit lamp biomicroscopy. As to conditions: Cornea. In kind it is functional, organism-based. Put shortly:
(§3)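 NZW rabbits (2.0−3.0 kg), anesthetized with iv sodium pentobarbital 30 mg/kg, given intracorneal S. aureus (about 7.5 × 10^6 CFU) from an overnight LB culture. Starting 24 h post-infection, 30 μL drops applied topically per eye every 4 h, four doses daily (8 a.m.–8 p.m.), for 10 days, masked. Test compound in PEG–water (1:1). Slit-lamp biomicroscopy before and after.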

For series [11], the system named is Pseudomonas aeruginosa. In words: Antibacterial activity against Pseudomonas aeruginosa ATCC 27853 assessed as growth inhibition by agar dilution assay. In kind it is functional. Summed up:
as §1

Series [12] deals with Staphylococcus aureus. In words: Antibacterial activity against methicillin-resistant Staphylococcus aureus assessed as growth inhibition by agar dilution assay. In kind it is functional. Summed up: (§4)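 CLSI agar dilution MIC against aerobic and anaerobic strains. Test compounds were dissolved in DMSO and reference antibiotics in sterile water. MIC was taken as the lowest concentration showing no bacterial growth. Each MIC was determined at least twice on separate days, and the higher value was reported. E. coli PQ 37 was cultured in LA medium.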

Series [13] has as its target T1, DNA topoisomerase 1 (Escherichia coli (strain K12)). In words: Inhibition of Escherichia coli topoisomerase 1 assessed as single stranded breaks using pHOT-1 DNA as substrate treated with substrate for 15 mins prior to enzyme addition for 30 mins by agarose gel electrophoresis.
Series [14] concerns Streptococcus pneumoniae. In words: Antibacterial activity against Streptococcus pneumoniae ATCC 49619 assessed as growth inhibition by agar dilution assay. Type of series: functional. Summed up:
as §1

Series [15] relates to Brevibacillus laterosporus. In words: Antibacterial activity against Brevibacillus laterosporus ATCC 64 assessed as growth inhibition by agar dilution assay. In kind it is functional.
Series [16] concerns Pseudomonas aeruginosa. In words: Antibacterial activity against Pseudomonas aeruginosa assessed as growth inhibition by agar dilution assay. In kind it is functional. Summed up:
as §4

A short description of series [17]: Cytotoxicity against CHL cells assessed as cell viability at 0.064 mg/ml after 24 hrs by MTT assay. Type of series: cell-based, Cricetulus griseus. Particulars: chinese hamster. Summed up:
as §2

The subject of the next series is Escherichia coli. Put plainly: Antibacterial activity against Escherichia coli PQ 37 harboring OM permeability barrier mutant assessed as growth inhibition by agar dilution assay. In kind it is functional. Summed up:
as §4

Series [18] deals with Staphylococcus aureus. Put plainly: In vivo antibacterial activity against Staphylococcus aureus in New zealand rabbit keratitis model assessed as suppression of conjuctival congestion, conjuctival chemosis, infiltration, operative ulcer area and depth at 4.3 mg/ml administered topically every 4 hrs for four doses every day for 10 days starting 24 hrs post-infection by slit lamp biomicroscopy. In kind it is functional, organism-based. Put shortly:
as §3

Series [19] has as its target DNA gyrase (Staphylococcus aureus) (UniProt P0A0K8+P20831). Put plainly: Inhibition of Staphylococcus aureus DNA gyrase-mediated double-stranded catenated kinetoplast DNA decatenation at 90 uM after 30 mins by agarose gel electrophoresis in presence of ATP. In kind it is protein-complex assay. Summed up:
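kDNA decatenation: 200 ng catenated kDNA with 1 U S. aureus gyrase, E. coli gyrase or human Topo IIα in assay buffer with ATP, 37 °C for 30 min. Stopped with universal stop solution, resolved on 1% agarose, ethidium bromide stained, UV imaging.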

DNA gyrase (Staphylococcus aureus), sequence (P0A0K8 2-644 limits assumed): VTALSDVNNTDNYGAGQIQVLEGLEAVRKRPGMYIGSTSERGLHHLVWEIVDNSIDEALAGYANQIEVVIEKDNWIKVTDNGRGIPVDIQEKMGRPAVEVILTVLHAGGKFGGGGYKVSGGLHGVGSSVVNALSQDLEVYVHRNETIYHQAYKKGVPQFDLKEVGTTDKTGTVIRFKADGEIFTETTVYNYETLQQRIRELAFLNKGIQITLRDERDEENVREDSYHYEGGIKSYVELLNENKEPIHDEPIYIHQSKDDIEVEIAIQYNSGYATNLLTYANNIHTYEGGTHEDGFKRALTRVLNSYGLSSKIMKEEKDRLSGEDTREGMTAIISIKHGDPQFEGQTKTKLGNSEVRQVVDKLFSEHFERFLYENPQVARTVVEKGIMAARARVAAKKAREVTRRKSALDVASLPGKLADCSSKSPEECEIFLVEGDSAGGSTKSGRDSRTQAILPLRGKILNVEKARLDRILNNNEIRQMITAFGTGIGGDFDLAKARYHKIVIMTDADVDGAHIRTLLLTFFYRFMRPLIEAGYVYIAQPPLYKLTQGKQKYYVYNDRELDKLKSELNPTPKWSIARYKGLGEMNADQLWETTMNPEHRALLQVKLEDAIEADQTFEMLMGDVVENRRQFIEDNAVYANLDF
DNA gyrase (Staphylococcus aureus), sequence (P20831 whole entry partner): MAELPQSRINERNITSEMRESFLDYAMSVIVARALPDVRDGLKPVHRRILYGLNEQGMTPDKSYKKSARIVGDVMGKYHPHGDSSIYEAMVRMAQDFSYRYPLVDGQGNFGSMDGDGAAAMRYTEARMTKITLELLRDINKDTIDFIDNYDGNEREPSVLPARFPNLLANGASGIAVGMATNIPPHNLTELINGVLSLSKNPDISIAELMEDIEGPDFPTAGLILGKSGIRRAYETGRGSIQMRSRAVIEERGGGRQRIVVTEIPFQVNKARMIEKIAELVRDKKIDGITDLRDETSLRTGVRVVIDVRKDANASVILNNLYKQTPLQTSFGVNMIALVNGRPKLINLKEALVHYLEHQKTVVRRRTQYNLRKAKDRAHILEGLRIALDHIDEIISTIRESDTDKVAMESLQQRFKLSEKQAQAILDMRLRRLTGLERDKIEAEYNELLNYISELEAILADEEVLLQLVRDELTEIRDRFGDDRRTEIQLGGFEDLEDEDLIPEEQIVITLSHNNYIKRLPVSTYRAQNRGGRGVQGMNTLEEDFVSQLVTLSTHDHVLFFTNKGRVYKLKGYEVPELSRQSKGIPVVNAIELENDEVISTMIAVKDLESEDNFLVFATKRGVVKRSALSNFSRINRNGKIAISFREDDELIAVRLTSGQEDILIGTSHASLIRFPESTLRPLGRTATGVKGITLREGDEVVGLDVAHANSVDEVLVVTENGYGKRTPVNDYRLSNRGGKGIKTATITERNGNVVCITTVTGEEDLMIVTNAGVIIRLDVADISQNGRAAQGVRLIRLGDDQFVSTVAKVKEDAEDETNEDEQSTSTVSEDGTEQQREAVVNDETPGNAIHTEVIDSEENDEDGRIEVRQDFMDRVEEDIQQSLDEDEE

Compound `Cc1cc(O)c2c(c1)C(=O)c1c(I)c(O)c(I)c(O)c1C2=O` gave an LD50 in [1] of 110 mg/kg. Also, the MIC with Staphylococcus aureus [2] amounted to 8 µg/mL (≈ 15.3 µM); in the series on Enterococcus faecium [4], 16 µg/mL (≈ 30.6 µM); in the series with Enterococcus faecium [5], 8 µg/mL (≈ 15.3 µM); in the series on Streptococcus pneumoniae [6], 32 µg/mL (≈ 61.3 µM); with Bacteroides fragilis it was 256 µg/mL (≈ 490 µM); against Staphylococcus aureus [9] it was 2 µg/mL (≈ 3.83 µM). Also, the MIC in the series with Pseudomonas aeruginosa [11] was above 256 µg/mL; with Staphylococcus aureus [12], 4 µg/mL (≈ 7.66 µM); in the series with Streptococcus pneumoniae [14] it was 64 µg/mL (≈ 123 µM); in series [15] it was 4 µg/mL (≈ 7.66 µM); with Pseudomonas aeruginosa [16], above 256 µg/mL; in the series on Escherichia coli, 8 µg/mL (≈ 15.3 µM). Moreover, the inhibition result (in [3]; in the series with Staphylococcus aureus [10]; with Staphylococcus aureus [18]; in [19]) was “Active” throughout. For the same compound, in [7], the IC90 at 24 h stood at 256 µg/mL (≈ 490 µM). Also, in series [8], the inhibition result is “Dose-dependent effect”. Moreover, the result in series [13] was inactive. Also, in series [17], the Activity result was “Non-toxic”.
